High-throughput results from PubChem.
Most compounds without a hit are left out; they make up all but 3.5% or so of the library.
RGS4 inh: inhibitors of human RGS4; 310,000 tested, 0.45% active; B-score at 10 µM; AID 463165; P49798; HEK293 M3R/RGS4 inducible, Fluo-4 calcium flux; active compounds read high; triggered by carbachol at its EC20;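 active = B-score, a plate-corrected calcium signal, over three deviations above library mean, with baseline fluorescence within five deviations of library mean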;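 note: RGS4 expression induced by doxycycline in cells with stable M3 receptor; B-score is computed from the integrated fluorescence ratio over baseline after carbachol; higher B-score means a larger calcium signal and so more RGS4 inhibition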
Target sequence (P49798 whole entry, looked up): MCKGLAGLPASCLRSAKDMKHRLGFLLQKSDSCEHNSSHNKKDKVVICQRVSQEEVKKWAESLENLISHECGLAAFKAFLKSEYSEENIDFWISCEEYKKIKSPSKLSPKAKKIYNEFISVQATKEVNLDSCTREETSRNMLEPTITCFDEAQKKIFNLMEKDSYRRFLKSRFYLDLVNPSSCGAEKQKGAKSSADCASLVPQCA
MrgX1 agonist: activates human MrgX1 receptor signaling. B-score at 10 µM. Q96LB2. MrgX1-HEK293 cells, Fluo-4 calcium fluorescence, agonist mode; active compounds read high. 310,000 tested, 0.44% active;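 active = calcium response B-score plate-corrected fluorescence ratio at least 3 library SD, with starting fluorescence B-score inside 5 SD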
Target sequence (Q96LB2 whole entry, looked up): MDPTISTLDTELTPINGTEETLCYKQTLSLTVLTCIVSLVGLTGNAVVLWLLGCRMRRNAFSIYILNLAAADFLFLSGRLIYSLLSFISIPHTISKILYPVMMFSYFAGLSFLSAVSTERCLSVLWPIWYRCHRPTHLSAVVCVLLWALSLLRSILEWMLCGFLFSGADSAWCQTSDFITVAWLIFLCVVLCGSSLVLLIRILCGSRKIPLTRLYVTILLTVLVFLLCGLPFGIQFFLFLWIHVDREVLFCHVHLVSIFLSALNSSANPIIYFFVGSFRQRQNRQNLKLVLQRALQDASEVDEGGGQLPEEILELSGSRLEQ
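Test system: Stable human MrgX1 HEK293 cell line | Schedule: Overnight plating before 1 h dye loading | Read-out basis: Baseline-normalised fluorescence change ratio, B-scored | Detection: Kinetic calcium dye fluorescence, Fluo-4 NW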
MrgX1 allo act: allosterically activates human MrgX1 receptor signaling; Q96LB2; MrgX1-HEK293, Fluo-4 calcium flux, FDSS; active compounds read high; B-score at 10 µM; 310,000 tested, 0.63% active;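 active = plate-corrected calcium response at least 3 library SD above typical, normal starting fluorescence, not activating the receptor alone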;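 note: compound read alongside a low EC10 to EC30 dose of BAM8-22 agonist; peak minus trough fluorescence over baseline measured at the second addition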
MrgX1 antag: blocks BAM8-22 activation of human MrgX1 receptor; Q96LB2; MRGX1-HEK293 calcium flux, Fluo-4, BAM8-22 antagonism; active compounds read low; B-score at 10 µM; 310,000 tested, 1.3% active; AID 588676;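 active = calcium-response B-score plate-corrected more than 3 library SD below zero, starting fluorescence within 5 deviations, no agonist response on first addition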;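 note: peak minus trough fluorescence over baseline after final BAM8-22 challenge near maximal dose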
RGS4 act: RGS4 potentiation or activation | HEK293 M3R/inducible RGS4, carbachol calcium flux Fluo4; active compounds read low | B-score at 10 µM | 310,000 tested, 0.92% active;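 active = B-score of the integrated calcium signal more than 4 SD below the library mean, with starting fluorescence not abnormally high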;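 note: negative B-score means reduced calcium response which marks RGS4 activation or potentiation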
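Detection: kinetic calcium fluorescence imaging with Fluo4-AM dye, 2 µM / Material: HEK293 cells with stable M3R and inducible RGS4 / Schedule: recording 10 s baseline at 1 Hz, 100 s post-agonist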
Numbers stand for hits; - = inactive; . = no result given.

SMILES | RGS4 inh | MrgX1 agonist | MrgX1 allo act | MrgX1 antag | RGS4 act
CC(C)(C)n1c(O)c(C=Nc2ccc3c(c2)CCC3)c(=O)[nH]c1=O | - | - | - | - | -7.1
CN1C(=O)C(=Cc2ccc(N3CCOCC3)o2)C(=O)N(C)C1=S | - | - | - | - | -
CN1C(=O)/C(=C/C=C/c2ccco2)C(=O)NC1=S | - | - | - | - | -
CCCCOc1ccc(CN2CCN(CCO)CC2)cc1 | - | - | - | - | -
Cc1c(C(=O)N2CCC3(CC2)OCCO3)oc2ccc(S(=O)(=O)N3CCCCC3)cc12 | - | - | - | -5.3 | -
Cc1cc([N+](=O)[O-])c(Cl)cc1NC(=O)C(C)C | - | - | - | - | -
CCOC(=O)C1(CCc2ccccc2)CCN(Cc2csc(C(C)=O)c2)CC1 | - | - | - | - | -
COc1ccc(C(=O)O/N=C(/C(N)=O)P(=O)(OC(C)C)OC(C)C)cc1 | - | - | - | - | -7.7
Clc1ccc2c(c1)C(OC1CN3CCC1CC3)c1ccccc1CS2 (stereo unspecified) | - | - | - | - | -8.6
CO[C@H]1C=C2CCN(C)[C@H]2C2c3cc4c(cc3C(=O)O[C@@H]21)OCO4 (stereo partly specified) | . | - | - | - | .
CCOc1cc2c(cc1OCC)-n1cccc1C(c1ccc(OC)cc1)NC2 (stereo unspecified) | - | - | - | -8.4 | -
CCCCCCOc1ccc(CN2CCN(CCO)CC2)cc1 | - | - | - | - | -7.3
O=C1Nc2cc(C(=O)N3CCC4(CC3)OCCO4)ccc2NC1CSCc1cccc(F)c1 (stereo unspecified) | - | 42 | - | - | -
Cc1cc(C=C2C(=O)N(C)C(=S)N(C)C2=O)c(C)n1C1CCCCC1 | - | 47 | - | - | -
C=CCN1C(=O)/C(=C/c2ccc3c(c2)CCCN3CCC)C(=O)NC1=S | - | - | - | - | -
CCOC(C(=O)OCCC[N+](C)(CC)CC)(c1ccccc1)c1ccccc1 | - | - | - | - | -8.7
CCOc1cc2c(cc1OCC)-n1cccc1C(c1ccc(C(C)C)cc1)NC2 (stereo unspecified) | - | - | - | -5.2 | -
O=C1NC(=O)C(=Cc2ccc(OCCOc3ccc([N+](=O)[O-])cc3)cc2)C(=O)N1 | - | - | - | -4.8 | -
O=c1[nH]oc2c1CCNC2 | . | - | - | - | .
CC[N+](C)(CC)CCCOC(=O)C(O)(c1ccccc1)C1CCCCC1 (stereo unspecified) | - | - | - | - | -7.1
Cc1cc(C=C2C(=O)NC(=S)NC2=O)c(C)n1C1CCCC1 | - | - | - | - | -
C=C1C(=O)O[C@H]2[C@H]1[C@H](OC(=O)CC(=O)O[C@@H]1C[C@@H](C)[C@@H]3C=CC(=O)[C@@]3(C)[C@H]3OC(=O)C(=C)[C@H]13)C[C@@H](C)[C@H]1C=CC(=O)[C@]12C | - | - | - | - | -
Brc1ccc(-[n+]2c(-c3ccccc3)cc(-c3ccccc3)cc2-c2ccccc2)cc1 | - | - | - | - | -8.6
CC(=O)c1ccc(NC(=O)N2C[C@H]3C[C@@H](C2)c2cccc(=O)n2C3)cc1 | - | - | - | - | -
Cc1ccccc1-[n+]1c(-c2ccccc2)cc(-c2ccccc2)cc1-c1ccccc1 | - | - | - | -7.3 | -8.9
SMILES | RGS4 inh | MrgX1 agonist | MrgX1 allo act | MrgX1 antag | RGS4 act
[O-]c1ccccc1-[n+]1c(-c2ccccc2)cc(-c2ccccc2)cc1-c1ccccc1 | - | - | 8.3 | - | -
CCOc1cc2c(cc1OCC)-n1cccc1C(c1ccccc1OC)NC2 (stereo unspecified) | - | - | - | - | -
Nc1ccccc1-[n+]1c(-c2ccccc2)cc(-c2ccccc2)cc1-c1ccccc1 | - | - | - | -7.3 | -
O=C(c1ccc2c(c1)N(Cc1ccccc1)CCS2)N1CCC2(CC1)OCCO2 | - | - | - | - | -
CCOc1cc2c(cc1OCC)-n1cccc1C(c1ccccc1O)NC2 (stereo unspecified) | - | - | - | - | -
CN1CCN(c2ccc([N+](=O)[O-])c3no[n+]([O-])c23)CC1 | - | - | - | - | -8.2
[N-]=[N+]=NCc1cn2cccnc2n1 | - | - | - | - | -
C[N+]1=C(/C=C/Nc2ccccc2)C(C)(C)c2ccccc21 | - | - | - | -4.9 | -
C[C@H]1CCC[C@H](O)CCCCCc2cc(O)cc(O)c2C(=O)O1 | - | - | - | - | -
CN1CCN(CCOC2c3ccccc3CSc3ccc(Cl)cc32)CC1 (stereo unspecified) | - | - | - | -9.4 | -
O=c1[nH]c(=O)n(Cc2ccco2)c(O)c1C=NC1CCN(Cc2ccccc2)CC1 | - | - | - | - | -
Brc1cccc(CNCCc2ccc3c(c2)OCO3)c1 | - | - | - | - | -
Cc1ccc(-c2cc(-c3ccccc3)cc(-c3ccccc3)[n+]2-c2ccc(C(=O)O)cc2)cc1 | - | - | - | - | -
Oc1ccccc1-[n+]1c(-c2ccccc2)cc(-c2ccccc2)cc1-c1ccccc1 | - | - | 13 | - | -7.4
O=C(O)C(O)(c1ccccc1)C1CCCCC1 (stereo unspecified) | - | - | - | - | -
COc1cccc(CCNCc2ccc(SC)cc2)c1 | - | - | - | - | -
CCN(CC)c1ccc(N=Cc2c(O)n(Cc3ccco3)c(=O)[nH]c2=O)cc1 | - | - | - | - | -
C=CCn1c(O)c(C(CC)=NCC2CCCO2)c(=O)[nH]c1=O (stereo unspecified) | - | - | - | - | -
CCCOC(=O)c1ccc(-[n+]2c(-c3ccccc3)cc(-c3ccccc3)cc2-c2ccccc2)cc1 | - | 34 | - | - | -7.2
COc1ccc(-[n+]2c(-c3ccccc3)cc(-c3ccc(C)cc3)cc2-c2ccccc2)cc1 | - | - | 14 | -6.7 | -7.5
CCN(CCO)c1ccc(N=Cc2c(O)n(C)c(=S)[nH]c2=O)cc1 | - | 43 | - | - | -
COc1cccc(OCC(=O)N2CCN(C)CC2)c1 | - | - | - | - | -
COc1ccc(-n2c(Cc3cccc([N+](=O)[O-])c3)nc3ccccc3c2=O)cc1 | - | - | - | - | -
CN1/C(=C\C=C\C2=[N+](C)c3ccc4ccccc4c3C2(C)C)C(C)(C)c2ccccc21 | . | - | - | - | .
C=C1C(=O)O[C@H]2C[C@@H](C)[C@@H]3C=CC(=O)[C@@]3(C)C[C@H]12 | 6.3 | - | - | - | -
Cc1cccc(NP(=O)(Oc2ccccc2)Oc2ccccc2)c1C | - | - | - | - | -
COc1ccc(NC(=O)N2C[C@@H]3C[C@@H](C2)c2cccc(=O)n2C3)cc1 | - | - | - | - | -
